# Only some compounds are listed: those with a hit (about 4.1% of all), similar ones and a draw of the others.
# RGS4 block = inhibitors of human RGS4; P49798; HEK293 M3R/RGS4 inducible, Fluo-4 calcium flux; active compounds read high; triggered by carbachol at its EC20; B-score at 10 µM; 310,000 tested, 0.45% active; AID 463165;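 active = B-score, a plate-corrected calcium signal, over three deviations above library mean, with baseline fluorescence within five deviations of library mean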;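 also: RGS4 expression induced by doxycycline in cells with stable M3 receptor; B-score is computed from the integrated fluorescence ratio over baseline after carbachol; higher B-score means a larger calcium signal and so more RGS4 inhibition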
# Target sequence (P49798 whole entry, looked up): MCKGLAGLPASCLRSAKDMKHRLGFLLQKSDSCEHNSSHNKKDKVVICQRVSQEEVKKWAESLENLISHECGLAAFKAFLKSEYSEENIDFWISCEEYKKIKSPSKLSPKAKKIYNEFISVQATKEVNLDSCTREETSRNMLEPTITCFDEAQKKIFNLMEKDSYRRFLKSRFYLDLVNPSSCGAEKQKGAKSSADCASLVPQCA
# RGS4 pot = RGS4 potentiation or activation | 310,000 tested, 0.92% active | AID 463111 | B-score at 10 µM | HEK293 M3R/inducible RGS4, carbachol calcium flux Fluo4; active compounds read low;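 active = B-score of the integrated calcium signal more than 4 SD below the library mean, with starting fluorescence not abnormally high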;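 also: negative B-score means reduced calcium response which marks RGS4 activation or potentiation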
#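 Detection: kinetic calcium fluorescence imaging with Fluo4-AM dye, 2 µM / Material: HEK293 cells with stable M3R and inducible RGS4 / Schedule: recording 10 s baseline at 1 Hz, 100 s post-agonist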
# Kir21 inh = Kir2.1 (mouse) channel inhibition; HEK293-Kir2.1, FluxOR thallium flux fluorescence; active compounds read low; B-score at 10 µM; 310,000 tested, 0.85% active;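 active = fluorescence ratio B-score at or below minus 3 SD of library scores, with starting-brightness B-score within 2 SD, cut at about -4.2 in these data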;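 also: channel flux triggered by added potassium and thallium sulfate stimulus; B-score of peak minus minimum fluorescence over baseline after thallium stimulus; more negative B-score means stronger Kir2.1 block with less thallium influx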
# Target sequence (P35561 whole entry, looked up): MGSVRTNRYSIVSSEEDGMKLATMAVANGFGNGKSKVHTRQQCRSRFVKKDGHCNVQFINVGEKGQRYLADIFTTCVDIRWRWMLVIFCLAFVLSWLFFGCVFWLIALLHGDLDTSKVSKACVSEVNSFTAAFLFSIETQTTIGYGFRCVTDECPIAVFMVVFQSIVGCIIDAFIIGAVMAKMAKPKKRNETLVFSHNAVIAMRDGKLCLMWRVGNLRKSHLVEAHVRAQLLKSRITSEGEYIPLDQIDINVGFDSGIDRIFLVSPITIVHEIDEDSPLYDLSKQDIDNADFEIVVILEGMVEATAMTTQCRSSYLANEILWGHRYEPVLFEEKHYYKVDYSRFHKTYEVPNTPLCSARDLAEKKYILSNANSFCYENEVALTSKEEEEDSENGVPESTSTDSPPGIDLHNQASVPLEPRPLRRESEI
# MrgX1 PAM = allosterically activates human MrgX1 receptor signaling; Q96LB2; MrgX1-HEK293, Fluo-4 calcium flux, FDSS; active compounds read high; B-score at 10 µM; 310,000 tested, 0.63% active; AID 588675;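 active = plate-corrected calcium response at least 3 library SD above typical, normal starting fluorescence, not activating the receptor alone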;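 also: compound read alongside a low EC10 to EC30 dose of BAM8-22 agonist; peak minus trough fluorescence over baseline measured at the second addition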
# MrgX1 antag = blocks BAM8-22 activation of human MrgX1 receptor. B-score at 10 µM. Q96LB2. MRGX1-HEK293 calcium flux, Fluo-4, BAM8-22 antagonism; active compounds read low. 310,000 tested, 1.3% active. AID 588676;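 active = calcium-response B-score plate-corrected more than 3 library SD below zero, starting fluorescence within 5 deviations, no agonist response on first addition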;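 also: peak minus trough fluorescence over baseline after final BAM8-22 challenge near maximal dose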
# MrgX1 ag = activates human MrgX1 receptor signaling | Q96LB2 | MrgX1-HEK293 cells, Fluo-4 calcium fluorescence, agonist mode; active compounds read high | B-score at 10 µM | 310,000 tested, 0.44% active | AID 588627;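 active = calcium response B-score plate-corrected fluorescence ratio at least 3 library SD, with starting fluorescence B-score inside 5 SD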
#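 Material – MrgX1-expressing HEK293 cells · Input – 15,000 cells seeded per well · Dosing – compound as first of three additions · Times – overnight seeding, then 1 h dark dye loading · Measured by – kinetic Fluo-4 NW fluorescence of intracellular calcium · Read-out – B-scored fluorescence response ratio · Benchmarks – positive and negative control wells on each plate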
# MrgX1 antag conf = confirmation of human MrgX1 receptor antagonists | shares compounds with MrgX1 antag | MrgX1-HEK293, BAM8-22 calcium flux, Fluo-4; active compounds read low | remaining BAM8-22 calcium response % of control (active compounds read low), % at 10 µM | 2,300 tested, 19% active;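 active = remaining agonist calcium response no higher than 100% minus 3 SD of agonist-only control wells, with starting fluorescence near control levels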;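 also: agonist BAM8-22 given at a near maximal EC90 to ECmax level; peak minus minimum fluorescence divided by baseline after agonist addition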
# HEK293 Ca flux = activity in parental HEK293 cells lacking MrgX1; Fluo-4 calcium fluorescence, FDSS; fluorescence ratio F(max-min)/F0 at 10 µM; shares compounds with MrgX1 antag; 4,000 tested, 2% active; AID 624111;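 active = duplicate-averaged calcium fluorescence ratio at least three times the standard deviation of buffer wells, a nonspecific response in parental cells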
# HEK293 Ca counter = counter-screen for MrgX1 allosteric activators: effect in parental HEK293 cells; shares compounds with MrgX1 antag; parental HEK293 calcium flux, Fluo-4 fluorescence ratio; active compounds read high; fluorescence ratio F(max-min)/F0 at 10 µM; 4,000 tested, 0.4% active;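 active = calcium fluorescence ratio, averaged over duplicates, at least 3 SD of the buffer-well ratio, meaning a nonspecific response in receptor-free cells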;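 also: untransfected parental HEK293 lacking MrgX1 used as counterscreen for MrgX1 allosteric activators; fluorescence change taken during the second addition on a kinetic imager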
# HEK293 Ca cntr2 = counter-screen for MrgX1 activators: effect in parental HEK293 cells. shares compounds with MrgX1 antag. Fluo-4 calcium fluorescence (FDSS); active compounds read high. fluorescence ratio F(max-min)/F0 at 10 µM. 4,000 tested, 8.7% active;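 active = calcium fluorescence ratio at least three times the spread of buffer wells, meaning a non-specific response in parental cells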
# * hit, by the source's call; i = inactive; x = not tested or not shown.
SMILES,RGS4 block,RGS4 pot,Kir21 inh,MrgX1 PAM,MrgX1 antag,MrgX1 ag,MrgX1 antag conf,HEK293 Ca flux,HEK293 Ca counter,HEK293 Ca cntr2
COCCNC(=O)c1ccc2c(=O)n(CCOC)c(=O)[nH]c2c1,i,i,0.3,i,-6.2*,i,i,i,i,i
Cc1cccc(-n2nnc(C(=O)NCc3ccccc3)c2N)c1,i,i,1.7,i,-8.4*,i,i,i,i,i
O=C(NCc1ccc(Cl)cc1)C(=O)NCC(c1cccnc1)N1CCN(c2ccc(F)cc2)CC1 (centres undefined),i,i,0.35,i,-4.7*,i,77%*,i,i,i
COc1ccc(NC(=O)CSc2nc(=O)n(CCN(C)C)c3c2CCCC3)cc1OC,i,i,-0.32,i,-5.6*,i,i,i,i,i
CCOc1ncccc1C(=O)Nc1ccc2c(c1)OCO2,i,i,0.26,i,i,i,x,x,x,x
CSc1nc2ccc3nc(NC(=O)c4ccccc4)sc3c2s1,i,i,0.01,i,-7.4*,i,i,i,i,i
Cc1cc(Cl)ccc1OCC(=O)NNC(=O)c1cccs1,i,i,2.5,i,i,i,x,x,x,x
C/C(=N/NS(C)(=O)=O)c1ccc2ccccc2c1,i,i,-0.56,i,i,i,x,x,x,x
O=C(Nn1cnnc1)C1CCCN1S(=O)(=O)c1ccc(F)cc1 (centres undefined),i,i,-0.22,i,i,i,x,x,x,x
O=C(NCCC1=CCCCC1)N[C@@H](Cc1ccccc1)C(=O)O,i,i,-2.7,i,-9.7*,i,i,i,i,i
Cc1nnc(SCC(=O)N(Cc2ccccc2)C(C)(C)C)[nH]c1=O,i,i,-1.5,i,-4.6*,i,i,i,i,i
Cc1ccc(Cl)c(OCC(=O)Nc2sc(C)c(C)c2C#N)c1,i,i,1.2,i,-7.9*,i,i,i,i,i
Cc1noc(C)c1C(=O)NCCCN1CCCC1=O,i,i,2,i,-4.9*,i,81%*,i,i,i
O=C(CC1C(=O)NC2CCCCC2N1C(=O)c1ccc(F)cc1)Nc1ccccc1 (centres undefined),i,i,0.29,i,-4.8*,i,i,i,i,i
CCCCC1CCC(C(=O)N(C)CC(=O)Nc2cccc(F)c2)CC1 (centres undefined),i,i,0.02,i,-5.4*,i,i,i,i,i
CCOc1ccc(NC(=O)Nc2nc(SCC)ns2)cc1,i,i,0.29,i,-6.3*,i,78%*,i,i,i
CCC1=NN(C(=O)c2ccccc2O)C(O)(c2ccccc2)C1 (centres undefined),i,i,0.6,i,i,i,x,x,x,x
Cc1ccc(O)c(NC(=S)NC(=O)Cc2ccc(Cl)cc2)c1,i,-7.5*,1.1,i,-24*,i,27%*,i,i,i
Cc1ccc(C(=O)NCCc2nnc3ccc(SCC(=O)Nc4c(C)cc(C)cc4C)nn23)cc1,i,i,0.61,i,-5.7*,i,i,i,i,i
O=C(CSc1ccccn1)N/N=C/c1c[nH]c2ccccc12,i,i,-0.69,i,i,i,x,x,x,x
COc1ccc(CN2CCNC(=O)C2CC(=O)NCC2CCOCC2)c(C)c1C (centres undefined),i,i,-0.32,i,i,i,x,x,x,x
Cc1nnc(SCC(=O)NC(=O)NC(C)(C)C)s1,i,i,0.41,i,-5.6*,i,i,i,i,i
O=C(CSc1nnc(CNC(=O)c2ccccc2)o1)NCc1ccccc1Cl,i,i,-0.7,i,-6.6*,i,i,i,i,i
O=C(CSc1nnnn1-c1ccccc1)N1CCc2ccccc2C1,i,i,-0.63,i,i,i,x,x,x,x
Cc1cc(C)c2cc3c(N)c(C(=O)N4CCOCC4)sc3nc2c1,i,i,-1.3,i,i,i,x,x,x,x
SMILES,RGS4 block,RGS4 pot,Kir21 inh,MrgX1 PAM,MrgX1 antag,MrgX1 ag,MrgX1 antag conf,HEK293 Ca flux,HEK293 Ca counter,HEK293 Ca cntr2
Cc1ccc(NC(=O)/C=C/C(=O)O)c([N+](=O)[O-])c1,i,i,-1.7,i,i,i,x,x,x,x
COC(=O)c1cc2occc2n1Cc1cccc(C)c1,i,i,-0.01,i,i,i,x,x,x,x
COc1cc(/C=C/c2[nH]c(=O)[nH]c(=O)c2[N+](=O)[O-])cc(OC)c1O,i,i,0.61,i,i,i,x,x,x,x
CCOc1cc(/C=N/O)cc(Br)c1OCC(=O)NCc1ccccc1,i,i,-1.2,i,i,i,x,x,x,x
CCc1nc2ccc(C(=O)NCc3ccccc3)cc2nc1CC,i,i,-1.5,i,-8.3*,i,i,i,i,i
Cn1c(CNc2ccccc2)nc2ccccc21,i,i,0.29,i,-6.9*,i,85%*,i,i,i
O=C(NCCc1ccccc1)C1CCCN1C(=O)Nc1cccc(Cl)c1 (centres undefined),i,i,0,i,i,i,x,x,x,x
Cc1cc(NS(=O)(=O)c2ccc(NC(=O)Cc3ccc([N+](=O)[O-])cc3)cc2)no1,i,i,0.01,i,i,i,x,x,x,x
Cc1nc2ccc(NC(=O)Cc3ccc4c(c3)OCCO4)cc2s1,i,i,-2.3,i,-6.8*,i,i,i,i,i
O=C(Cc1c(F)cccc1Cl)Nc1ccon1,i,i,1,i,-6.5*,i,i,i,i,i
